≈ marks a conversion by molar mass, not a printed value. Like-named read-outs stand apart in the source and are kept apart here.
Experiments:
P. aeruginosa (PA01) = experiment: P. aeruginosa growth inhibition assay; type: cell-based; details: Pseudomonas aeruginosa
Outline: (§1)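 Strains: A. baumannii ATCC 19606, K. pneumoniae ATCC 27736 and P. aeruginosa PA01, grown overnight in cation-adjusted Mueller-Hinton broth. Cultures diluted 1000-fold in fresh broth, with test compound as a 3-fold series from 1 mm to 46 nm. Incubated overnight at 37°C, 200 RPM; OD600 read. Rescue arm: farnesol 200 μm in the medium. Duplicate experiments, mean±SD.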

B. subtilis = B. subtilis growth inhibition assay; type: cell-based; details: Bacillus subtilis, read-out: IC50 B. subtilis
Outline: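 B. subtilis ATCC 6051 grown overnight in LB and diluted 1000-fold in fresh LB. Test compound added as a 3-fold series from 1 mm to 46 nm. Incubated overnight at 37°C with shaking at 200 RPM; inhibition read from OD600.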

K. pneumoniae [1] = experiment: Synergy/antagonism two-drug combination assay, K. pneumoniae; type: cell-based
SmFPPS = SmFPPS (Schistosoma mansoni, UniProt G4VEL6); experiment: SmFPPS inhibition, phosphate release assay; type: biochemical
Outline: (§2)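 Purified enzyme (25 ng) preincubated with inhibitor for 10 min at room temperature in pH 7.0 buffer (10 mM HEPES, 150 mM NaCl, 5 mM MgCl2). Inhibitor stocks were 10 mM in DMSO or basic water, serially diluted from 1 mM to 1 nM. Reaction mix: 50 μM GPP, 50 μM IPP, purine nucleoside phosphorylase, inorganic phosphatase, ~600 μM MESG.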

K. pneumoniae [2] = experiment: K. pneumoniae growth inhibition assay; type: cell-based; details: Klebsiella pneumoniae
Outline: as §1

[3] = target: T1, human geranylgeranyl diphosphate synthase (HsGGPPS) (Homo sapiens, UniProt O95749); experiment: HsGGPPS inhibition; type: biochemical
T1 sequence (O95749 1-300): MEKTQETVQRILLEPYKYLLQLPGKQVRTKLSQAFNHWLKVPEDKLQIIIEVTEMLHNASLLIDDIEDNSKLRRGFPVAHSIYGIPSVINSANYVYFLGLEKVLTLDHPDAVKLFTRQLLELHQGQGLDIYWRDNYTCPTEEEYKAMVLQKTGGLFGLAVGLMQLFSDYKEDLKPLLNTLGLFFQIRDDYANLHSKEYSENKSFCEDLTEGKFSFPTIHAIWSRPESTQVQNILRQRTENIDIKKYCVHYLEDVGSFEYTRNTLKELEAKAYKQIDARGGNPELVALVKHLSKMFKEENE

HsFPPS = target: T2, HsFPPS (Homo sapiens, UniProt P14324); experiment: HsFPPS inhibition, phosphate release assay; type: biochemical, H. sapiens
T2 sequence (P14324 1-419): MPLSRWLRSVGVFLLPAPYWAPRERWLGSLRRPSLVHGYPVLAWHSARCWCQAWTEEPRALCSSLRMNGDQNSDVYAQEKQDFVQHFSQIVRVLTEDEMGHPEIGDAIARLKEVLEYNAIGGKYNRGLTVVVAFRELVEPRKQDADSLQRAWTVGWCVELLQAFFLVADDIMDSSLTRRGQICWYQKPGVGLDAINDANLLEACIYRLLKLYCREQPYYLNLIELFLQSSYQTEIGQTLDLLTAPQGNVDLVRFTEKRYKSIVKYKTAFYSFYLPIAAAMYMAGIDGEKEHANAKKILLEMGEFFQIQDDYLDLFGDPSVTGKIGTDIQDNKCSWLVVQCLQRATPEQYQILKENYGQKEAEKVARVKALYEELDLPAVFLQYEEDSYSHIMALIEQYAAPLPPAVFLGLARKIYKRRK

A. baumannii [4] = experiment: Synergy/antagonism two-drug combination assay, A. baumannii; type: cell-based
EcFPPS = EcFPPS (Escherichia coli, UniProt P22939); experiment: EcFPPS inhibition, phosphate release assay; type: biochemical, E. coli
Sequence of EcFPPS (P22939 whole entry): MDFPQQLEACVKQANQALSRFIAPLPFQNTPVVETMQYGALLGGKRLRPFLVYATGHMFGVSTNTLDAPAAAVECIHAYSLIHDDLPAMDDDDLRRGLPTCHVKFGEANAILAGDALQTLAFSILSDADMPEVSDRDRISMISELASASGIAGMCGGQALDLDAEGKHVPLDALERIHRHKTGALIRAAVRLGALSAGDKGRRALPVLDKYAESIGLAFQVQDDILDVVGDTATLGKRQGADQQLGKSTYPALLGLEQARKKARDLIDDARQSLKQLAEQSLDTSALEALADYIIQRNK
Outline: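 Purified recombinant FPPS (25 ng) preincubated with test compound for 10 min at room temperature in pH 7.0 buffer (10 mm HEPES, 150 mm NaCl, 5 mm MgCl2). Compound diluted from 1 mm to 1 nm. Reaction started with 50 μm GPP, 50 μm IPP, purine nucleoside phosphorylase, inorganic phosphatase and ~600 μm MESG.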

HEK293 = HEK293 toxicity assay; type: cell-based; details: Homo sapiens, HEK293, read-out: IC50 HEK293
A. baumannii [5] = experiment: A. baumannii growth inhibition assay; type: cell-based; details: Acinetobacter baumannii
Outline: as §1

PaFPPS = PaFPPS (Pseudomonas aeruginosa, UniProt Q9HWY4); experiment: PaFPPS inhibition, phosphate release assay; type: biochemical
Outline: as §2

[6] = test system: E. coli, A. baumannii, K. pneumoniae and P. aeruginosa; experiment: Synergy of 11 with fosmidomycin, mean over four Gram-negative bacteria; type: cell-based
P. aeruginosa = experiment: Synergy/antagonism two-drug combination assay, P. aeruginosa; type: cell-based
[7] = test system: E. coli BL21(DE3) with PaFPPS overexpression; experiment: Growth inhibition of E. coli overexpressing PaFPPS; type: cell-based; details: Escherichia coli
TbFPPS = TbFPPS (Trypanosoma brucei, UniProt Q86C09); experiment: TbFPPS inhibition, phosphate release assay; type: biochemical
Outline: as §2

E. coli [8] = experiment: E. coli growth inhibition assay; type: cell-based; details: Escherichia coli
Outline: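 E. coli K-12 or BL21(DE3). Overnight starter culture diluted 1000-fold and grown to OD600 ~0.3, then diluted 500-fold into LB. Test compound added as a 3-fold series from 1 mm to 46 nm. Incubated 12 h at 37°C with shaking at 200 RPM; growth read as A600. IC50 by nonlinear regression. Rescue arm: farnesol 200 μm in the medium. Duplicate experiments, mean±SD.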

[9] = test system: E. coli, P. aeruginosa, K. pneumoniae and A. baumannii; experiment: Growth inhibition, four Gram-negative bacteria taken together; type: cell-based; details: read-out: IC50, activity against all four Gram-negatives
[10] = test system: S. aureus (Newman strain); experiment: S. aureus growth inhibition assay; type: cell-based; details: Staphylococcus aureus, read-out: IC50 S. aureus
Outline: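 S. aureus Newman grown overnight in tryptic soy broth, then diluted 1000-fold in fresh medium. Test compound dosed as a 3-fold series from 1 mm to 46 nm. Incubated at 37°C, 200 RPM, overnight; growth read as OD600.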

M. smegmatis = M. smegmatis growth inhibition; type: cell-based, Mycobacterium smegmatis
E. coli [11] = experiment: Synergy/antagonism two-drug combination assay, E. coli; type: cell-based
[12] = K. pneumoniae, combination of 11 with fosmidomycin
[13] = A. baumannii, combination of 11 with fosmidomycin
[14] = P. aeruginosa, combination of 11 with fosmidomycin
[15] = E. coli, combination of 11 with fosmidomycin

O=P([O-])(O)C(C[n+]1ccn(CCCc2ccc(F)c(F)c2)c1)P(=O)(O)O (stereo not shown) [compound 11, Hydrogen (2-(3-(3-(3,4-difluorophenyl)propyl)-1H-imidazol-3-ium-1-yl)-1-phosphonoethyl) phosphonate]
IC50 (P. aeruginosa (PA01); read-out: IC50 P. aeruginosa): 3.5 ± 0.78 µg/mL (≈ 8.53 µM)
IC50 (P. aeruginosa (PA01); read-out: IC50 with RA): 23 ± 7.8 µg/mL (≈ 56.1 µM)
IC50 (P. aeruginosa (PA01); read-out: IC50 without RA): 3.5 ± 0.78 µg/mL (≈ 8.53 µM)
IC50 (B. subtilis): 39 ± 13 µg/mL (≈ 95.1 µM)
FIC (K. pneumoniae [1]; [12]): 0.097 ± 0.012
FIC Index (K. pneumoniae [1]; [12]): 0.22 ± 0.026
MIC (K. pneumoniae [1]; Klebsiella pneumoniae): 6 µg/mL
IC50 (SmFPPS): 570 ± 110 nM
IC50 (K. pneumoniae [2]; read-out: IC50 K. pneumoniae): 2.3 ± 0.49 µg/mL (≈ 5.61 µM)
IC50 (K. pneumoniae [2]; read-out: IC50 with RA): 13 ± 1.8 µg/mL (≈ 31.7 µM)
IC50 (K. pneumoniae [2]; read-out: IC50 without RA): 2.3 ± 0.49 µg/mL (≈ 5.61 µM)
IC50 [3]: 390 ± 73 nM
IC50 (HsFPPS): 65 ± 12 nM
FIC (A. baumannii [4]; [13]): 0.37 ± 0.17
FIC Index (A. baumannii [4]; [13]): 0.64 ± 0.23
MIC (A. baumannii [4]; Acinetobacter baumannii): 6 µg/mL
IC50 (EcFPPS): 120 ± 25 nM
IC50 (HEK293): 27 ± 4 µg/mL (≈ 65.8 µM)
IC50 (A. baumannii [5]; read-out: IC50 A. baumannii): 2.8 ± 0.7 µg/mL (≈ 6.83 µM)
IC50 (A. baumannii [5]; read-out: IC50 with RA): 18 ± 4.9 µg/mL (≈ 43.9 µM)
IC50 (A. baumannii [5]; read-out: IC50 without RA): 2.8 ± 0.7 µg/mL (≈ 6.83 µM)
IC50 (PaFPPS): 320 ± 68 nM
mean FICI [6]: 0.42 ± 0.17
FIC (P. aeruginosa; [14]): 0.27 ± 0.057
FIC Index (P. aeruginosa; [14]): 0.44 ± 0.12
MIC (P. aeruginosa; Pseudomonas aeruginosa): 10 µg/mL
IC50 ([7]; BL21-DE3, read-out: IC50 with RA): 19 ± 2.4 µg/mL (≈ 46.3 µM)
IC50 ([7]; BL21-DE3, read-out: IC50 without RA): 1.6 ± 0.35 µg/mL (≈ 3.9 µM)
IC50 (TbFPPS): 120 ± 26 nM
IC50 (E. coli [8]; read-out: IC50 E. coli): 2.1 ± 0.57 µg/mL (≈ 5.12 µM)
IC50 (E. coli [8]; read-out: IC50 with RA): 19 ± 4.1 µg/mL (≈ 46.3 µM)
IC50 (E. coli [8]; read-out: IC50 without RA): 2.1 ± 0.57 µg/mL (≈ 5.12 µM)
IC50 [9]: 1 to 4 µg/mL (≈ 2.44 to 9.75 µM)
IC50 [10]: > 100 µg/mL
IC50 (M. smegmatis; Mycolicibacterium smegmatis, read-out: IC50 M. smegmatis, cell growth inhibition): ~7 µg/mL (≈ 17.1 µM)
IC50 M. smegmatis (M. smegmatis; cell growth inhibition): 6.8 ± 3.0 µg/mL (≈ 16.6 µM)
FICI (E. coli [11]; E. coli cell growth, combination of 32 and 11): 0.31 ± 0.099
FIC (E. coli [11]; [15]): 0.24 ± 0.023
FIC Index (E. coli [11]; [15]): 0.39 ± 0.15
MIC (E. coli [11]; Escherichia coli): 6 µg/mL

Reference: paper PMC5160999 (ChemMedChem, 2016)
